Test results published in ChEMBL document CHEMBL1926500, “Design, synthesis, biological evaluation and molecular modeling of 1,3,4-oxadiazoline analogs of combretastatin-A4 as novel antitubulin agents” (Bioorg Med Chem, 2012).

Experiments:
[1] = Inhibition of bovine brain tubulin polymerization after 20 mins by turbidimetry; set-up: species or system Bos taurus
Summary of the method: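 Bovine brain tubulin, purified in-house, used at 10 μM in glutamate buffer and preincubated with varying compound concentrations at 30 °C, then cooled to 0 °C. GTP added, mixtures warmed to 30 °C in a recording spectrophotometer, and assembly followed turbidimetrically. IC50 is the concentration inhibiting extent of assembly by 50% after 20 min.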

HepG2 = assay: Antiproliferative activity against human HepG2 cells after 48 hrs by MTT assay; format: functional, cell-based; conditions: HepG2, 48 h
Summary of the method: (§1)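 Cells grown to log phase in RPMI 1640 with 10% FBS, seeded at 2×10^4 cells/mL, then left 24 h at 37 °C, 5% CO2 before dosing at pre-set concentrations. […] After 48 h exposure, MTT (2.5 mg/mL in PBS) was added for 4 h, then SDS/isobutyl alcohol/HCl extraction overnight at 37 °C, and OD read at 570 nm. Triplicate wells per concentration; each assay run at least three times; IC50 derived.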

MCF7 = assay: Antiproliferative activity against human MCF7 cells after 48 hrs by MTT assay; format: functional, cell-based; conditions: MCF7, 48 h; summary of the method: as §1
B16-F10 [2] = assay: Antiproliferative activity against mouse B16F10 cells after 48 hrs by MTT assay; format: functional, cell-based; conditions: B16-F10, 48 h; summary of the method: as §1
B16-F10 [3] = assay: Cell cycle arrest in mouse B16F10 cells assessed as accumulation at Go/G1 phase at 2 ug/ml after 24 hrs by flow cytometry analysis (reference value: 70.4 %); format: functional
B16-F10 [4] = assay: Cell cycle arrest in mouse B16F10 cells assessed as accumulation at S phase at 2 ug/ml after 24 hrs by flow cytometry analysis (reference value: 9.97 %); format: functional
B16-F10 [5] = assay: Cell cycle arrest in mouse B16F10 cells assessed as accumulation at G2/M phase at 2 ug/ml after 24 hrs by flow cytometry analysis (reference value: 17.67 %); format: functional
B16-F10 [6] = assay: Cell cycle arrest in mouse B16F10 cells assessed as accumulation at S phase at 1 ug/ml after 24 hrs by flow cytometry analysis (reference value: 9.97 %); format: functional
B16-F10 [7] = assay: Cell cycle arrest in mouse B16F10 cells assessed as accumulation at G2/M phase at 1 ug/ml after 24 hrs by flow cytometry analysis (reference value: 17.67 %); format: functional

| Compound | IC50 [1] [µM] | pIC50 [1] | IC50 (HepG2) [µM] | IC50 (MCF7) [µM] | IC50 (B16-F10 [2]) [µM] | Activity (B16-F10 [3]) [%] | Activity (B16-F10 [4]) [%] | Activity (B16-F10 [5]) [%] | Activity (B16-F10 [6]) [%] | Activity (B16-F10 [7]) [%] |
| --- | --- | --- | --- | --- | --- | --- | --- | --- | --- | --- |
| CC(=O)N1N=C(c2ccc3ccccc3c2)OC1c1ccccc1Br (centres undefined) | 51.5 | 3.88 | 3.98 | 5.49 | 6.98 | – | – | – | – | – |
| CC(=O)N1N=C(c2ccc3ccccc3c2)OC1c1ccccc1Cl (centres undefined) | 51.4 | 3.83 | 4.32 | 2.36 | 4.93 | – | – | – | – | – |
| CC(=O)N1N=C(c2ccc3ccccc3c2)OC1c1cccc(F)c1 (centres undefined) | 9.2 | 4.55 | 1.86 | 1.98 | 1.61 | – | – | – | – | – |
| CC(=O)N1N=C(c2ccc3ccccc3c2)OC1c1ccc(F)cc1 (centres undefined) | 28.1 | 4.07 | 1.82 | 3.02 | 4.65 | – | – | – | – | – |
| CC(=O)N1N=C(c2ccc3ccccc3c2)OC1c1ccccc1O (centres undefined) | 27.1 | 4.08 | 1.84 | 2.12 | 2.58 | – | – | – | – | – |
| CC(=O)N1N=C(c2ccc3ccccc3c2)OC1c1ccc2ccccc2c1 (centres undefined) | 4.3 | 4.93 | 0.85 | 1.01 | 1.56 | 1.72 | 2.04 | 77.18 | – | – |
| CC(=O)N1N=C(c2ccc3ccccc3c2)OC1c1ccccn1 (centres undefined) | 53.8 | 3.77 | 5.26 | 6.02 | 7.18 | – | – | – | – | – |
| CC(=O)N1N=C(c2ccc3ccccc3c2)OC1c1cccnc1 (centres undefined) | 20.1 | 4.19 | 2.86 | 2.61 | 3.06 | – | – | – | – | – |
| CC(=O)N1N=C(c2ccc3ccccc3c2)OC1c1ccncc1 (centres undefined) | 22.8 | 4.14 | 2.17 | 2.56 | 2.97 | – | – | – | – | – |
| COc1cc2c(c(OC)c1OC)-c1ccc(OC)c(=O)cc1[C@@H](NC(C)=O)CC2 [COLCHICINE] | – | – | – | – | – | – | – | – | 2.43 | 75.24 |
| COc1ccc(/C=C\c2cc(OC)c(OC)c(OC)c2)cc1O [COMBRETASTATIN A4] | 2.9 | – | 0.54 | 0.48 | 0.75 | – | – | – | – | – |

Further compounds by falling IC50 [1], results first:

| IC50 [1] [µM] | pIC50 [1] | IC50 (HepG2) [µM] | IC50 (MCF7) [µM] | IC50 (B16-F10 [2]) [µM] | Compound | Activity (B16-F10 [3]) [%] | Activity (B16-F10 [4]) [%] | Activity (B16-F10 [5]) [%] | Activity (B16-F10 [6]) [%] | Activity (B16-F10 [7]) [%] |
| --- | --- | --- | --- | --- | --- | --- | --- | --- | --- | --- |
| 140 | 3.4 | 12.3 | 18.2 | 9.01 | CC(=O)N1N=C(c2ccc3ccccc3c2)OC1c1ccccc1[N+](=O)[O-] (centres undefined) | – | – | – | – | – |
| 105 | 3.51 | 3.6 | 7.35 | 6.86 | COc1ccc(C2OC(c3ccc4ccccc4c3)=NN2C(C)=O)cc1 (centres undefined) | – | – | – | – | – |
| 103 | 3.54 | 8.1 | 7.59 | 9.32 | CC(=O)N1N=C(c2ccc3ccccc3c2)OC1c1ccc([N+](=O)[O-])cc1 (centres undefined) | – | – | – | – | – |
| 58.2 | 3.86 | 3.38 | 5.49 | 8.08 | CC(=O)N1N=C(c2ccc3ccccc3c2)OC1c1ccc(OCc2ccccc2)cc1 (centres undefined) | – | – | – | – | – |
| 51.9 | 3.79 | 6.82 | 7.98 | 8.56 | CC(=O)N1N=C(c2ccc3ccccc3c2)OC1c1ccsc1 (centres undefined) | – | – | – | – | – |
| 48.1 | 3.84 | 3.36 | 3.44 | 6.05 | CC(=O)N1N=C(c2ccc3ccccc3c2)OC1c1ccccc1F (centres undefined) | – | – | – | – | – |
| 33.8 | 4.06 | 2.08 | 5.07 | 4.68 | CC(=O)N1N=C(c2ccc3ccccc3c2)OC1c1ccc(Br)cc1 (centres undefined) | – | – | – | – | – |
| 30.5 | 4.03 | 2.26 | 2.9 | 3.85 | CC(=O)N1N=C(c2ccc3ccccc3c2)OC1c1ccc(C)cc1 (centres undefined) | – | – | – | – | – |
| 21.2 | 4.17 | 2.11 | 2.43 | 2.57 | CC(=O)N1N=C(c2ccc3ccccc3c2)OC1c1ccccc1 (centres undefined) | – | – | – | – | – |
| 19.4 | 4.3 | 1.68 | 2.34 | 2.36 | CC(=O)N1N=C(c2ccc3ccccc3c2)OC1c1cccc(Br)c1 (centres undefined) | – | – | – | – | – |
| 12.7 | 4.44 | 1.88 | 2.63 | 2.48 | CC(=O)N1N=C(c2ccc3ccccc3c2)OC1c1ccc(Cl)cc1 (centres undefined) | – | – | – | – | – |
